Data on 1 compound can be found in ChEMBL document CHEMBL5661979, “Pharmacological inhibition of BMK1 suppresses tumor growth through promyelocytic leukemia protein” (Cancer Cell, 2010).

Data set [1] has as its target RAC-alpha serine/threonine-protein kinase (Homo sapiens, UniProt P31749). Briefly: Inhibition of AKT1 in human HeLa cells lysate pre incubated for 15 mins followed by ATP acyl phosphate probe addition and measured after 10 mins by LC-MS/MS analysis. The data set is classed as subcellular. The essentials:
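HeLa cell lysates (5 mg/mL total protein) were preincubated with inhibitor at 0, 0.8, 2, 10 or 50 μM for 15 min. ATP or ADP acylphosphate probe was then added (5 μM final) for 10 min, and reactions were stopped with urea. Up to four fragment ions per kinase probe-peptide were quantified by targeted MS. % inhibition was taken relative to untreated lysate. Run in duplicate.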

Data set [2] has as its target T1, Cyclin-dependent kinase 2 (Homo sapiens, UniProt P24941). Briefly: Inhibition of CDK2 K1 site in human HeLa cells lysate pre incubated for 15 mins followed by ATP acyl phosphate probe addition and measured after 10 mins by LC-MS/MS analysis. It counts as subcellular. The essentials:
(§1)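 KiNativ profiling in HeLa lysate (5 mg/mL total protein). Lysate incubated 15 min with inhibitor at 50, 10, 2, 0.8 or 0 μM. ATP or ADP acylphosphate probe then added (5 μM final) and reacted 10 min. Reaction stopped with urea and analysed by targeted MS, using up to four fragment ions per kinase peptide-probe conjugate. % inhibition taken against untreated lysate. Run in duplicate.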

The target of data set [3] is T1, Cyclin-dependent kinase 2. Briefly: Inhibition of CDK2 K1 site in human HeLa cells lysate pre incubated for 15 mins followed by ADP acyl phosphate probe addition and measured after 10 mins by LC-MS/MS analysis. It counts as subcellular. The procedure, abridged: as §1
Data set [4] can be described thus: Inhibition of CDK5/PRKX/PRKY in human HeLa cells lysate pre incubated for 15 mins followed by ADP acyl phosphate probe addition and measured after 10 mins by LC-MS/MS analysis. The data set is classed as subcellular. The procedure, abridged:
as §1

Data set [5] deals with Cyclin-dependent kinase 13 (Homo sapiens, UniProt Q14004). Briefly: Inhibition of CHED in human HeLa cells lysate pre incubated for 15 mins followed by ADP acyl phosphate probe addition and measured after 10 mins by LC-MS/MS analysis. The data set is classed as subcellular. The essentials: as §1
Data set [6] concerns the target T2, Serine/threonine-protein kinase Sgk3 (Homo sapiens, UniProt Q96BR1).
T2 sequence (Q96BR1 whole entry): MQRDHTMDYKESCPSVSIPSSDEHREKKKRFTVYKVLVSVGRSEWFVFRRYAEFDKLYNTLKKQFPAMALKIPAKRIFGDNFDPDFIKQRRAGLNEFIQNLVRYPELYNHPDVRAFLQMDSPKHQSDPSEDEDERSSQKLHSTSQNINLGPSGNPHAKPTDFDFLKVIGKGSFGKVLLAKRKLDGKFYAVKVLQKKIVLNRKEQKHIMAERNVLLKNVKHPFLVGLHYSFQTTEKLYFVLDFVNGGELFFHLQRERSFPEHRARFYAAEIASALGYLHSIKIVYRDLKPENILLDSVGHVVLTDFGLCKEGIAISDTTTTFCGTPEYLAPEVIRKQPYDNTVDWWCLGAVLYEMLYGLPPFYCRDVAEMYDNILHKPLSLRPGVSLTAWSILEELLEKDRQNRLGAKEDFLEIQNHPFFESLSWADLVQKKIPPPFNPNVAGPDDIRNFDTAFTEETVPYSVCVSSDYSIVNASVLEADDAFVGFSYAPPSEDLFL
Briefly: Inhibition of SGK3 in human HeLa cells lysate pre incubated for 15 mins followed by ADP acyl phosphate probe addition and measured after 10 mins by LC-MS/MS analysis. The data set is classed as subcellular.

Data set [7] deals with Ribosomal protein S6 kinase alpha-5 (Homo sapiens, UniProt O75582). Put plainly: Inhibition of MSK1 domain 1 in human HeLa cells lysate at 10 uM pre incubated for 15 mins followed by ADP acyl phosphate probe addition and measured after 10 mins by LC-MS/MS analysis relative to control. The data set is classed as subcellular. The settings on record: time 25.0 min.
Data set [8] is described as follows: Inhibition of CDK5/PRKX/PRKY in human HeLa cells lysate at 10 uM pre incubated for 15 mins followed by ADP acyl phosphate probe addition and measured after 10 mins by LC-MS/MS analysis relative to control. The settings on record: 25 min, condition cancer. The essentials:
as §1

For data set [9], the target named is Serine/threonine-protein kinase Nek7 (Homo sapiens, UniProt Q8TDX7). Put plainly: Inhibition of NEK7 in human HeLa cells lysate at 2 uM pre incubated for 15 mins followed by ADP acyl phosphate probe addition and measured after 10 mins by LC-MS/MS analysis relative to control. It counts as subcellular. The settings on record: time 25.0 min.
Data set [10] deals with Calcium/calmodulin-dependent protein kinase type 1D (Homo sapiens, UniProt Q8IU85). Briefly: Inhibition of CAMK1d in human HeLa cells lysate at 10 uM pre incubated for 15 mins followed by ATP acyl phosphate probe addition and measured after 10 mins by LC-MS/MS analysis relative to control. The data set is classed as subcellular. The settings on record: time 25.0 min. The essentials: (§2)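 KiNativ-type profiling in HeLa lysate (5 mg/mL total protein). Lysate preincubated 15 min with inhibitor at 50, 10, 2, 0.8 or 0 μM, then ATP or ADP acylphosphate probe added (5 μM final) for 10 min. Reaction stopped with urea and analysed by targeted MS, using up to four fragment ions per kinase peptide-probe conjugate. % inhibition calculated against untreated lysate. Duplicate reactions.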

In a further data set the target is SRSF protein kinase 1 (Homo sapiens, UniProt Q96SB4). Put plainly: Inhibition of SRPK1 in human HeLa cells lysate at 10 uM pre incubated for 15 mins followed by ATP acyl phosphate probe addition and measured after 10 mins by LC-MS/MS analysis relative to control. The data set is classed as subcellular. The settings on record: time 25.0 min.
The target of data set [11] is Calcium/calmodulin-dependent protein kinase type II subunit gamma (Homo sapiens, UniProt Q13555). Briefly: Inhibition of CAMK2g in human HeLa cells lysate at 2 uM pre incubated for 15 mins followed by ATP acyl phosphate probe addition and measured after 10 mins by LC-MS/MS analysis relative to control. The settings on record: time 25.0 min. The data set is classed as subcellular. The procedure, abridged:
as §2

The next data set concerns the target eIF-2-alpha kinase GCN2 (Homo sapiens, UniProt Q9P2K8). Briefly: Inhibition of GCN2 in human HeLa cells lysate at 2 uM pre incubated for 15 mins followed by ATP acyl phosphate probe addition and measured after 10 mins by LC-MS/MS analysis relative to control. The settings on record: time 25.0 min. The data set is classed as subcellular.
Data set [12] has as its target Cyclin-dependent kinase 11B (Homo sapiens, UniProt P21127). Briefly: Inhibition of PITSLRE in human HeLa cells lysate at 2 uM pre incubated for 15 mins followed by ATP acyl phosphate probe addition and measured after 10 mins by LC-MS/MS analysis relative to control. The data set is classed as subcellular. The settings on record: time 25.0 min.
Data set [13] deals with Hepatocyte growth factor receptor (Homo sapiens, UniProt P08581). Briefly: Inhibition of MET in human HeLa cells lysate at 2 uM pre incubated for 15 mins followed by ATP acyl phosphate probe addition and measured after 10 mins by LC-MS/MS analysis relative to control. The settings on record: time 25.0 min. It counts as subcellular.
The nature of data set [14]: Toxicity in C57Bl/6 mouse assessed as effect on calcium level at 50 mg/kg, ip for 14 days (reference value: 9.9 mg/dl). The data set is classed as organism-based. The settings on record: in vivo, 336 h, time 14 day.
The subject of another data set is HeLa. Put plainly: Antitumor activity against human HeLa cells xenografted in NOD/SCID mouse assessed as reduction tumor growth at 50 mg/kg, ip administered for 28 days. It counts as functional, organism-based. The settings on record: time 28.0 day. The essentials: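 HeLa cells (5×10^5, in DMEM) were injected s.c. into the right flank of 6-week-old Nod/Scid mice on day 0. Dosing was 50 mg/kg i.p. twice daily, starting on day 1, 7 or 14 and continuing to day 28; controls received carrier. 6 mice per treated group. Tumors were measured every 2–3 days.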
For orientation: Xenograft models place foreign cells or tissue in a host animal.

Each structure is given as a SMILES string. Active and inactive are the calls of the source. The rule behind the calls is not given here.

As a reminder, the IC50 is the concentration that gives 50% inhibition. Broadly, the inhibition is the relative decrease from the control value, in per cent.

Serine/threonine-protein kinase Nek7, sequence (Q8TDX7 whole entry, looked up): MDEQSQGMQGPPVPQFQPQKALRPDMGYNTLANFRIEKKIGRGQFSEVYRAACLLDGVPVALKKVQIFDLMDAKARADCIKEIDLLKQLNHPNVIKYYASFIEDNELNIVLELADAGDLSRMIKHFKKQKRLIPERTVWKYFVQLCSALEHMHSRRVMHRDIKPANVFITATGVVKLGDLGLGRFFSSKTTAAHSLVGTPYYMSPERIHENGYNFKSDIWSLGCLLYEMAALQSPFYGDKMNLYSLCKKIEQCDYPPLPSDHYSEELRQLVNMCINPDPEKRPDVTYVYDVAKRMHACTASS
Calcium/calmodulin-dependent protein kinase type 1D, sequence (Q8IU85 whole entry, looked up, the tested form may be a part): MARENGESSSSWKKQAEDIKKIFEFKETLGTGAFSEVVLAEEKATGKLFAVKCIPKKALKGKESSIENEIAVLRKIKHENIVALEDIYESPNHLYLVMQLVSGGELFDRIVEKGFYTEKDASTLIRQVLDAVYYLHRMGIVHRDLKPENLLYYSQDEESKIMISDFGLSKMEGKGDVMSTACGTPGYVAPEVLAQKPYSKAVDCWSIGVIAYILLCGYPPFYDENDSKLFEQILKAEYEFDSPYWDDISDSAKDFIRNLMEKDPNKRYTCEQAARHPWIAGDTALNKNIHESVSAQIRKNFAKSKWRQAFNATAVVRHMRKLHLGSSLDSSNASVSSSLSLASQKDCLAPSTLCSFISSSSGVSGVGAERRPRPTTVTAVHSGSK
eIF-2-alpha kinase GCN2, sequence (Q9P2K8 whole entry): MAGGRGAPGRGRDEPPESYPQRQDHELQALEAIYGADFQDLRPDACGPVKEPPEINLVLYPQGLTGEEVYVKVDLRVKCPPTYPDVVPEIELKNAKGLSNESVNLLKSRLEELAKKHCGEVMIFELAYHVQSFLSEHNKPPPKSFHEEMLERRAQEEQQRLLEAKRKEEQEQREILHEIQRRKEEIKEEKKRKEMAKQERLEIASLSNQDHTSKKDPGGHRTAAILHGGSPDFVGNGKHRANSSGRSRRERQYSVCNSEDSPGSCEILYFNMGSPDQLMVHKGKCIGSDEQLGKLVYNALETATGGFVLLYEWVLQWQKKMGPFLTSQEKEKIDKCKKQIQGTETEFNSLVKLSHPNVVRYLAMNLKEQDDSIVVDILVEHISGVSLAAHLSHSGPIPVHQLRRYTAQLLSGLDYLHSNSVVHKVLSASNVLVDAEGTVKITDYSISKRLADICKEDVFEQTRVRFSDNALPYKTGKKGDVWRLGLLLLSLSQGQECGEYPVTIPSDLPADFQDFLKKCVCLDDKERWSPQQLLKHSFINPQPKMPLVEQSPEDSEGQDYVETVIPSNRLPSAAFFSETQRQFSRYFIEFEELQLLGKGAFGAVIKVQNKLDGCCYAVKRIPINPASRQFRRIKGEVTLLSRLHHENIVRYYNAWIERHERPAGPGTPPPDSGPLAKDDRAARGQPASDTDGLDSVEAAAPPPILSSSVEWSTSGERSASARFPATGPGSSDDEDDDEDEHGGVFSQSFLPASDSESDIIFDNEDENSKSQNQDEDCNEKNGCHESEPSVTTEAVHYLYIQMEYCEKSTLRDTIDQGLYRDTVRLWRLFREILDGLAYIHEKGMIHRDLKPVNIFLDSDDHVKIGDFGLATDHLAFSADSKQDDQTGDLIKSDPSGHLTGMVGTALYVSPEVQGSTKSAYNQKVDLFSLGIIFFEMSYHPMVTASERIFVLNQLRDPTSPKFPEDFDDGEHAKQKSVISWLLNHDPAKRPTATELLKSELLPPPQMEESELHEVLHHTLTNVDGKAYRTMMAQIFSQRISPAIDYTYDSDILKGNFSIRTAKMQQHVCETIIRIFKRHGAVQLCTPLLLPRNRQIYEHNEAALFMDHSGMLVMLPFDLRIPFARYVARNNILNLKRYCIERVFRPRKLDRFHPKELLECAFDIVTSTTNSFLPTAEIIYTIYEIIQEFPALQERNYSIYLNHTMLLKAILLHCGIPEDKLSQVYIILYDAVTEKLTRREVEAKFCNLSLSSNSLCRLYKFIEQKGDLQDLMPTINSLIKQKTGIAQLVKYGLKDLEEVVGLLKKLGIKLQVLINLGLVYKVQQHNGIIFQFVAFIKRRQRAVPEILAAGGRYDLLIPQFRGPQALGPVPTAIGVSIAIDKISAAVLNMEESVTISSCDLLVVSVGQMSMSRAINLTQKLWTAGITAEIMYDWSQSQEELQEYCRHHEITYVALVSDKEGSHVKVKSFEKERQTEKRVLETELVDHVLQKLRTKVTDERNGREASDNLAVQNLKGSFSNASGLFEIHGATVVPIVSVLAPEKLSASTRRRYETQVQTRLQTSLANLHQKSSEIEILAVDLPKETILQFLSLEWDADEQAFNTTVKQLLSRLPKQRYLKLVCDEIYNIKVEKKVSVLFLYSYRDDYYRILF
Hepatocyte growth factor receptor, sequence (P08581 whole entry): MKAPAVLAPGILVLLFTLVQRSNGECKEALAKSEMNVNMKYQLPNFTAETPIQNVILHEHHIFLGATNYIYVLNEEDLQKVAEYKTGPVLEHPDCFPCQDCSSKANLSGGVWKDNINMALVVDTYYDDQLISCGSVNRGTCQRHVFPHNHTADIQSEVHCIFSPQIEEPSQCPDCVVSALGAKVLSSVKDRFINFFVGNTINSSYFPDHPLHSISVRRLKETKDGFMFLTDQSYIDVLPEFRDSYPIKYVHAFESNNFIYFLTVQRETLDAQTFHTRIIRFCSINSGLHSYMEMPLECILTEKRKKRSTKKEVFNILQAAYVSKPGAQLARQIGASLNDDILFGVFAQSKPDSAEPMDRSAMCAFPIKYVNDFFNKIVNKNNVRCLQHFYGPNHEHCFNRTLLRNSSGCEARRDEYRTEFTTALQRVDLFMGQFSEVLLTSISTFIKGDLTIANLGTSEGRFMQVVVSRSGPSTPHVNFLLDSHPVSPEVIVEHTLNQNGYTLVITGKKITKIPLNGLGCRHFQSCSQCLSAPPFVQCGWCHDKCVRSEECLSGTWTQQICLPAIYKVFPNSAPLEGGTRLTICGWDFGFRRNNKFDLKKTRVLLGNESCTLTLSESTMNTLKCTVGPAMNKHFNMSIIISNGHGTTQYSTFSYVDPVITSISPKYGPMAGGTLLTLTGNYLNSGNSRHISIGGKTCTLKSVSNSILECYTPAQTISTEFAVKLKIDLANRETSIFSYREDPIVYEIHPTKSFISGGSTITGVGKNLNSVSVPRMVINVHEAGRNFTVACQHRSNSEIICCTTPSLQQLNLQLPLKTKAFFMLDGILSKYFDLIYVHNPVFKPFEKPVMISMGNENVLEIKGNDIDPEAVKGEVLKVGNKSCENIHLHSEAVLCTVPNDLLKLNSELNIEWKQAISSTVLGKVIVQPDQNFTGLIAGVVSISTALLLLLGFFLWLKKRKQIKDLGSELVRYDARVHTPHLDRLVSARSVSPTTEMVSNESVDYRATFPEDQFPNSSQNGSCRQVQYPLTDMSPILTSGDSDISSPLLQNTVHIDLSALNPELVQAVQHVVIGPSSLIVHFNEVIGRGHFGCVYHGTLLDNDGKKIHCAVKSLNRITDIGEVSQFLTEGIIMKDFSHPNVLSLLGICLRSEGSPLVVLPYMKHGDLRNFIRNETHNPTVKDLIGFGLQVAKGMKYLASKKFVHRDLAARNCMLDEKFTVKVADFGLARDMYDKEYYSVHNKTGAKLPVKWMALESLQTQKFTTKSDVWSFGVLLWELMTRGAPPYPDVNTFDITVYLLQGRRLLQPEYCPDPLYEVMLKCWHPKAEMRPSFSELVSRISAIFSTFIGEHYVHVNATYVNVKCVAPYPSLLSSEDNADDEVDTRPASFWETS
Calcium/calmodulin-dependent protein kinase type II subunit gamma, sequence (Q13555 whole entry): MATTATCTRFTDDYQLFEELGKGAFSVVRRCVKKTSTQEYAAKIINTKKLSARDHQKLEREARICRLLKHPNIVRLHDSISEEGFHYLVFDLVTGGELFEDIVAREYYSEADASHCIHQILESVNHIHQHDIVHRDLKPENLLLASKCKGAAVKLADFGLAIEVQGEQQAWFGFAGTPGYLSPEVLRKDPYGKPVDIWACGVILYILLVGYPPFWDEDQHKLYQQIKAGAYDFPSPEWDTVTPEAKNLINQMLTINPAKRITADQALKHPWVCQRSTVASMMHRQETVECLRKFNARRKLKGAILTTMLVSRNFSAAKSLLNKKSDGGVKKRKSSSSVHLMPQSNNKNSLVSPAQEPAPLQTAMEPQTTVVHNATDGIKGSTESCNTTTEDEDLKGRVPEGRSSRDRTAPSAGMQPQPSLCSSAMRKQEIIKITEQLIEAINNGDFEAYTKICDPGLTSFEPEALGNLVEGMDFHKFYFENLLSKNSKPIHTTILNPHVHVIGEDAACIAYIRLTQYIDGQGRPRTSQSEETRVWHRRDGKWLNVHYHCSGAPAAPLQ
Ribosomal protein S6 kinase alpha-5, sequence (O75582 whole entry, looked up, the tested form may be a part): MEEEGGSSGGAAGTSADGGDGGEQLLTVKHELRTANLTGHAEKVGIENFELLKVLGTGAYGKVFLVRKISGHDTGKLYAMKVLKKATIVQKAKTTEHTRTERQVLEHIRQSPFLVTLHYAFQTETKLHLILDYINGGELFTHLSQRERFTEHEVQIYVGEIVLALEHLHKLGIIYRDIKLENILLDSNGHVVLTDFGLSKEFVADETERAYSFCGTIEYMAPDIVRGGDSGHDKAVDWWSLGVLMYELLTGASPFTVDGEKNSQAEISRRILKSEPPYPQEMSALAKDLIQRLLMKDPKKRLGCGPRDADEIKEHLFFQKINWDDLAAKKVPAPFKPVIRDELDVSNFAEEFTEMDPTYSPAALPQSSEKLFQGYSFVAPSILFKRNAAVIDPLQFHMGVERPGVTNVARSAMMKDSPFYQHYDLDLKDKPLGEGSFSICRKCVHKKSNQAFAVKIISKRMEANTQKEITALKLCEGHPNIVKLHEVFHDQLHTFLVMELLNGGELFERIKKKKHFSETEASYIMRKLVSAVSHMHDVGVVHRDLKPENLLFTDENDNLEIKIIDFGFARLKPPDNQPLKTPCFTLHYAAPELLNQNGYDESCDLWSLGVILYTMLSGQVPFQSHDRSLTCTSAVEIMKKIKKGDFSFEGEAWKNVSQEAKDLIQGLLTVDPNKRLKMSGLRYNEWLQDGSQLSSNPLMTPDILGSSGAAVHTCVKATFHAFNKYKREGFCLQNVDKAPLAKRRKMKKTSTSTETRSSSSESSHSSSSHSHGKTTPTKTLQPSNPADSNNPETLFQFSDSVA

`CCOc1cc(N2CCC(O)CC2)ccc1Nc1ncc2c(n1)N(C)c1ccccc1C(=O)N2C`: the IC50 in [1], in data set [2], in data set [3], in data set [4], in data set [5] and in data set [6] was over 50 µM each time. Besides, the inhibition in data set [7] was -7.3%; in data set [9], 14.2%; in data set [10] it was -7.6%; against SRSF protein kinase 1 it was 1.3%; in data set [11] it was 3%; against eIF-2-alpha kinase GCN2, 0.2%. The inhibition in data set [12] came out at 4.9%; in data set [13], 38%. Further, the inhibition at 10 µM in data set [8] is -0.1%. Also, in data set [14], the Activity came out at 9.1 mg/dL. Besides, the outcome in the data set on HeLa was Active.
